# Bioassay records deposited in PubChem by several laboratories.
# Granule exo inh: blocks lytic granule exocytosis; AID 651702; TALL-104 LAMP-1 surface exposure, flow cytometry; cells stimulated with thapsigargin and PMA; hit rate 0.66% among 360,000; inhibition, % at 10 µM;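 active = inhibition above about 55%, limit read from the data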
# CSN deneddyl inh: blocks human CSN-mediated cullin deneddylation | Q92905 | Purified CSN, SCF-Nedd8-OG deneddylation, fluorescence polarization | inhibition, % at 12.5 µM | hit rate 0.38% among 360,000 | AID 651999;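 active = pattern-corrected inhibition above about 35%, with an unprinted fluorescence ratio check between 0.5 and 1.5, limit read from the data, passing the limit was not always enough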;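 also: 0% = enzyme with substrate and 100% = substrate without enzyme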
#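 Detection – fluorescence polarization · System – HEK293T-derived human Csn5 enzyme · Controls – substrate-only high control, full reaction low control · Timing – 90 min, room temperature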
# Myeloid diff 2: compounds promoting myeloid differentiation. AID 624256. calls only at 10 µM. ER-HoxA9 myeloid progenitors, lysozyme-GFP differentiation, flow cytometry. hit rate 1% among 360,000;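 active = normalized GFP-positive differentiation at or above the plate's own cutoff, the solvent-only control mean plus 3 SD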;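 also: cells exposed to compound for four days before flow analysis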
# HNF4A DNA FP: change in binding of human HNF4 alpha to DNA. HNF4a-FITC DNA binding, fluorescence polarization, 1 h. activity change, % at 10 µM. hit rate 0.3% among 360,000. AID 1224865; in the data active = activity change above about 30%, passing the limit was not always enough
# Target sequence (P41235 whole entry, looked up): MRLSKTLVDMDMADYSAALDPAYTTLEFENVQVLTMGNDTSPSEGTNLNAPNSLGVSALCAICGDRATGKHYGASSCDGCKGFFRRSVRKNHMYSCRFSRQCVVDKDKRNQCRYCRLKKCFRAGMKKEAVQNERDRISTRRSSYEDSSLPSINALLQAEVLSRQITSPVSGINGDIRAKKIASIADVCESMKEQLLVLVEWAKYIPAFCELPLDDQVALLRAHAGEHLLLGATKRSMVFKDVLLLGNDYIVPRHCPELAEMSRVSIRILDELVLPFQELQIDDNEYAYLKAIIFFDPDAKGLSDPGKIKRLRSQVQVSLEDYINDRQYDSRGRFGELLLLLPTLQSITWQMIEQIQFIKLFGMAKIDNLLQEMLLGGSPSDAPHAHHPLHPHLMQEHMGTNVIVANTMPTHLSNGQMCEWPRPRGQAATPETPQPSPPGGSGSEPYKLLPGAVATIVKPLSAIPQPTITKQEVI
# Granule exo CP1: lytic granule exocytosis inhibition; AID 651954; TALL-104 cells, LAMP-1 externalization, flow cytometry; stimulated with PMA plus thapsigargin; shares compounds with Granule exo inh; inhibition, % at 10 µM; hit rate 11% among 1,500; in the data active = inhibition above about 60%;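 also: 0% = stimulated vehicle wells and 100% = unstimulated wells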
# Numbers without * were called inactive; i = inactive; ? = inconclusive; . = no result given; + = active, no number. An excerpt weighted towards active compounds, which were near 2.2% of everything screened.
SMILES,Granule exo inh,CSN deneddyl inh,Myeloid diff 2,HNF4A DNA FP,Granule exo CP1
O=C(NCCCn1ccnc1)/C(=C/c1ccc(Cl)cc1)NC(=O)c1ccccc1,-6,5,i,3,.
COc1ccccc1-n1c(SCC(=O)NCc2ccc3c(c2)OCO3)nc2cc([N+](=O)[O-])ccc21,95*,6,i,1,0
COC(=O)c1ccccc1-c1cn(C)c2ccccc2c1=O,14,0,i,0,.
Cc1ccc(Cc2c(-c3ccco3)nc3c4ccccc4ccn23)cc1,58*,22,i,18,0
CN(C)c1ccc(C=C2C(=O)OC(C)(C)OC2=O)cc1,1,-2,i,5,.
O=C(NCC(c1cccs1)N1CCOCC1)c1cc(S(=O)(=O)N2CCOCC2)ccc1F (centres undefined),4,-2,i,2,.
COc1cccc(-c2csc(NC(=O)Nc3ccccc3)n2)c1,88*,0,i,-1,-3
CCOc1ccccc1NC(=O)c1cc(S(=O)(=O)NCc2ccco2)ccc1F,104*,2,?,-2,-13
c1ccc(CC2CCN(c3ncnc4sccc34)CC2)cc1,63*,-1,i,6,-11
CC(C)(C)[C@@H]1CCC(=O)N(CC[C@H](Sc2ccc(Br)cc2)c2ccccc2)CC1,65*,4,i,1,-5
Cc1ccc(-n2cc(-c3ccccc3)c3c(N4CCN(C)CC4)ncnc32)cc1,69*,0,i,-1,7
COc1ccccc1OCCNC(=O)c1ccc(S(=O)(=O)N(C)C)cc1,1,-2,i,-2,.
COCCN(C(=O)c1sc2ccccc2c1Cl)c1c(N)n(CC(C)C)c(=O)[nH]c1=O,3,-3,i,-1,.
COc1cccc(-c2cnc3c(NC(C)=O)cc(-c4ccccc4OC)cn23)c1,76*,5,i,1,94*
O=C(O)Cc1sc(=O)[nH]c1O,97*,-1,i,1,-14
CCOC(=O)C1(CCOc2ccccc2)CCN(Cc2cc(OC)ccc2OC)CC1,84*,1,i,1,-7
CCOc1ccc(S(=O)(=O)N2CCCC(C(=O)Nc3cccc(C)c3)C2)cc1 (centres undefined),63*,-5,i,5,-13
O=C(c1cc(Cl)nc2ccccc12)N1CCN(S(=O)(=O)c2cccc(C(F)(F)F)c2)CC1,-2,-1,i,1,.
Cc1cc(=O)oc2c(C)c(OCC(=O)NCc3ccccn3)ccc12,-6,-2,i,-2,.
CCOC(=O)C1CCN(Cc2cc(Cl)c3ccccc3c2O)CC1,78*,0,i,-4,0
N#Cc1cn(CCCOc2ccccc2)c2ccccc12,67*,2,i,2,-3
Cc1cccc(NC(=O)c2sc3nc(-c4ccccc4)cn3c2C)n1,2,15,i,15,.
O=C(Nc1ccccc1-c1nnc(SCc2ccc(Cl)cc2)o1)c1ccccc1,-2,6,i,8,.
COc1cc(CNC(C)(C)CO)cc(Br)c1OCc1ccc(Cl)cc1Cl,79*,-12,?,1,28
CC(C)NC(=O)c1ccc(COc2cc(Cl)ccc2Cl)o1,-5,6,i,4,.
SMILES,Granule exo inh,CSN deneddyl inh,Myeloid diff 2,HNF4A DNA FP,Granule exo CP1
COc1ccc(CCNCc2ccc(OCc3ccccc3)cc2)cc1,85*,3,i,1,57
Cc1ccc(NC(=O)C2COc3ccccc3O2)cc1C (centres undefined),-4,-1,i,-4,.
OC(COC(c1ccccc1)c1ccccc1)CN1CCN(c2cccc(Cl)c2)CC1 (centres undefined),68*,1,i,-2,-4
Cc1cc(OC(C)C(=O)N2CCN(c3ccc(F)cc3)CC2)c2c(C)c(C)c(=O)oc2c1 (centres undefined),64*,0,i,3,-12
N#CCCN(C(=O)COC(=O)c1ccc(S(=O)(=O)N2CCCC2)cc1)c1cccc(Cl)c1,-2,-1,i,5,.
O=C(CSc1nc2ccccc2c(=O)n1CCCN1CCOCC1)Nc1ccc(F)c(Cl)c1,-3,2,i,2,.
COc1ccc(CC(=O)NCC2CCCN(Cc3ccc(SC)cc3)C2)cc1 (centres undefined),47,4,i,-1,.
CCOC(=O)c1c(NC(=O)COC(=O)c2ccc(C)s2)sc2c1CC(C)(C)NC2(C)C,64*,1,i,10,58
CC(Oc1ccc(F)cc1)C(=O)Nc1cc(S(=O)(=O)N2CCOCC2)ccc1N1CCCCC1 (centres undefined),-16,1,i,0,.
